Test results: ChEMBL document CHEMBL4689842, “EUbOPEN Chemogenomics Library wave 1” (2021)
Values joined by “and” are separate entries in the source; they are usually repeats but may differ in a detail not shown here. Equal values may be shown once.

System: U2OS
Test: Multiplex assay against U2OS
Format: toxicity, cell-based
Settings: human
Outline: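 Imaging took place on a CQ1 microscope at 37°C and 5% CO2 once compound had been added to live cells stained at seeding with Hoechst33342, BioTracker Green Microtubule Cytoskeleton Dye, MitoTracker Red and Annexin V Alexa Fluor 680. CellPathfinder machine-learning gating classed cells as Hoechst high-intensity objects or normal cells, classed normal cells as having healthy, pyknosed or fragmented nuclei, and classed pyknosed cells as mitotic or apoptotic. Tubulin, mitochondrial-mass and membrane-permeability phenotypes are per cents of the healthy-nucleus cells.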

[1] = 12 h, 1 µM, compound concentration 1 uM, replicate 1
[2] = 12 h, 1 µM, compound concentration 1 uM, replicate 2
[3] = 12 h, 10 µM, compound concentration 10 uM, replicate 1
[4] = 12 h, 10 µM, compound concentration 10 uM, replicate 2
[5] = 24 h, 1 µM, compound concentration 1 uM, replicate 1
[6] = 24 h, 1 µM, compound concentration 1 uM, replicate 2
[7] = 24 h, 10 µM, compound concentration 10 uM, replicate 1
[8] = 24 h, 10 µM, compound concentration 10 uM, replicate 2

CC[C@@]1(O)C(=O)OCc2c1cc1n(c2=O)Cc2cc3ccccc3nc2-1 [CAMPTOTHECIN]
Population Healthy Nuclei (%) [1]: 34% and 42% and 78% | Population Membrane Permeable-Phenotype (%) [1]: 11% and 13% and 14% | Population Mitochondria Different-Phenotype (%) [1]: 25% and 31% and 35% | Population Normal (%) [1]: 48% and 90% | Population Pyknosed Nuclei (%) [1]: 13% and 7% | Population Tubulin-Different-Phenotype (%) [1]: 20% and 33% | Population Apoptotic (%) [2]: 22% and 36% and 16% | Population Fragmented Nuclei (%) [2]: 62% and 59% and 26% | Population Healthy Nuclei (%) [2]: 25% and 24% and 65% | Population Hoechst High Intensity Objects (%) [2]: 62% and 50% and 28% | Population Membrane Permeable-Phenotype (%) [2]: 10% and 9% | Population Mitochondria Different-Phenotype (%) [2]: 45% and 38% and 22% | Population Mitotic Cells (%) [2]: 77% and 64% and 83% | Population Normal (%) [2]: 37% and 49% and 71% | Population Pyknosed Nuclei (%) [2]: 12% and 15% | Population Apoptotic (%) [3]: 47% | Population Fragmented Nuclei (%) [3]: 13% | Population Healthy Nuclei (%) [3]: 74% | Population Hoechst High Intensity Objects (%) [3]: 6% | Population Membrane Permeable-Phenotype (%) [3]: 16% | Population Mitochondria Different-Phenotype (%) [3]: 24% | Population Mitotic Cells (%) [3]: 52% | Population Normal (%) [3]: 93% | Population Pyknosed Nuclei (%) [3]: 11% | Population Tubulin-Different-Phenotype (%) [3]: 31% | Total Cell Count [3]: 161 | Population Apoptotic (%) [4]: 18% | Population Fragmented Nuclei (%) [4]: 20% | Population Healthy Nuclei (%) [4]: 68% | Population Hoechst High Intensity Objects (%) [4]: 19% | Population Membrane Permeable-Phenotype (%) [4]: 13% | Population Mitochondria Different-Phenotype (%) [4]: 32% | Population Mitotic Cells (%) [4]: 81% | Population Normal (%) [4]: 80% | Population Pyknosed Nuclei (%) [4]: 10% | Population Tubulin-Different-Phenotype (%) [4]: 38% | Total Cell Count [4]: 131 | Population Apoptotic (%) [5]: 63% and 75% and 77% | Population Healthy Nuclei (%) [5]: 26% and 28% and 72% | Population Membrane Permeable-Phenotype (%) [5]: 36% and 32% and 15% | Population Mitochondria Different-Phenotype (%) [5]: 58% and 57% and 35% | Population Mitotic Cells (%) [5]: 36% and 24% and 22% | Population Normal (%) [5]: 43% and 46% and 91% | Population Pyknosed Nuclei (%) [5]: 15% and 18% | Population Tubulin-Different-Phenotype (%) [5]: 38% and 42% and 40% | Population Apoptotic (%) [6]: 54% and 62% and 80% | Population Fragmented Nuclei (%) [6]: 63% and 22% | Population Hoechst High Intensity Objects (%) [6]: 59% and 27% | Population Mitochondria Different-Phenotype (%) [6]: 54% and 50% and 33% | Population Mitotic Cells (%) [6]: 45% and 37% and 20% | Population Normal (%) [6]: 40% and 72% | Population Pyknosed Nuclei (%) [6]: 21% and 11% | Population Apoptotic (%) [7]: 80% | Population Fragmented Nuclei (%) [7]: 21% | Population Healthy Nuclei (%) [7]: 65% | Population Hoechst High Intensity Objects (%) [7]: 5% | Population Membrane Permeable-Phenotype (%) [7]: 14% | Population Mitochondria Different-Phenotype (%) [7]: 41% | Population Mitotic Cells (%) [7]: 20% | Population Normal (%) [7]: 94% | Population Pyknosed Nuclei (%) [7]: 13% | Population Tubulin-Different-Phenotype (%) [7]: 37% | Total Cell Count [7]: 157 | Population Apoptotic (%) [8]: 90% | Population Fragmented Nuclei (%) [8]: 25% | Population Healthy Nuclei (%) [8]: 64% | Population Hoechst High Intensity Objects (%) [8]: 10% | Population Membrane Permeable-Phenotype (%) [8]: 17% | Population Mitochondria Different-Phenotype (%) [8]: 35% | Population Mitotic Cells (%) [8]: 9% | Population Normal (%) [8]: 89% | Population Pyknosed Nuclei (%) [8]: 11% | Population Tubulin-Different-Phenotype (%) [8]: 42% | Total Cell Count [8]: 112
